# Data taken from ChEMBL document CHEMBL1772934, “Applications of 2-arylhydrazononitriles in synthesis: preparation of new indole containing 1,2,3-triazole, pyrazole and pyrazolo[1,5-a]pyrimidine derivatives and evaluation of their antimicrobial activities” (2011).
# What was measured:
# Assay type in all cases: functional
# Conditions in all cases: read-out: DIZ
# [1] = tested on: Candida albicans; test: Antimicrobial activity against Candida albicans at 1 mg/ml after 48 hrs by agar well diffusion method
# Method in brief: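 A 0.1 mL aliquot of the yeast was spread on potato dextrose agar. 4 mm cork-borer wells received compound in DMSO at a final concentration of 1 mg mL-1. Plates were incubated at 25 °C for 48 h. The inhibition zone diameter was read and averaged over triplicate measurements.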
# [2] = tested on: Staphylococcus aureus; test: Antimicrobial activity against Staphylococcus aureus at 1 mg/ml after 24 hrs by agar well diffusion method
# Method in brief: (§1)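 A 0.1 mL aliquot of each bacterial strain was spread on nutrient agar. 4 mm wells were cut with a sterile cork borer and filled with compound in DMSO at a final concentration of 1 mg mL-1. Plates were incubated at 37 °C for 24 h. The inhibition zone diameter around each well was measured and averaged over triplicate measurements.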
# [3] = tested on: Bacillus subtilis; test: Antimicrobial activity against Bacillus subtilis at 1 mg/ml after 24 hrs by agar well diffusion method; method in brief: as §1
# [4] = tested on: Escherichia coli; test: Antimicrobial activity against Escherichia coli at 1 mg/ml after 24 hrs by agar well diffusion method; method in brief: as §1
SMILES,zone of inhibition at 1000 µg/mL [1] [mm],zone of inhibition at 1000 µg/mL [2] [mm],zone of inhibition at 1000 µg/mL [3] [mm],zone of inhibition at 1000 µg/mL [4] [mm]
Cc1[nH]c2ccccc2c1C(=O)c1nn(-c2ccccc2)nc1NC(=O)/C(C#N)=C/N(C)C,0,0,2.5,0
Cn1cc(C(=O)c2nn(-c3ccccc3)nc2N)c2ccccc21,10.7,12.2,6,6.7
Cc1[nH]c2ccccc2c1C(=O)c1nn(-c2ccccc2)nc1N,8.7,12,12,8.7
Cc1[nH]c2ccccc2c1C(=O)c1nn(-c2ccccc2)nc1NC(=O)CC#N,0,0,9.3,6.2
Cc1[nH]c2ccccc2c1C(=O)c1nn(-c2ccccc2)nc1NC(=O)c1cn[nH]c1N,0,0,11.3,0
Cn1cc(C(=O)c2nn(-c3ccccc3)nc2NC(=O)CC#N)c2ccccc21,0,0,6,0
Cc1[nH]c2ccccc2c1-c1c(C#N)c(=O)[nH]c2nn(-c3ccccc3)nc12,0,0,6,4
Cc1[nH]c2ccccc2c1C(=O)c1nn(-c2ccccc2)nc1NC(=O)c1cnn2c(-c3ccccc3)ccnc12,0,0,8,5
Cn1cc(C(=O)c2nn(-c3ccccc3)nc2NC(=O)c2cnn3c(-c4cccs4)ccnc23)c2ccccc21,5.7,0,4,0
Cn1cc(C(=O)CC#N)c2ccccc21,0,0,2,0
Cc1[nH]c2ccccc2c1C(=O)CC#N,0,0,3.3,0
Cn1cc(C(=O)/C(C#N)=N/Nc2ccccc2)c2ccccc21,0,0,2.7,0
Cc1[nH]c2ccccc2c1C(=O)/C(C#N)=N/Nc1ccccc1,0,0,1.3,0
CN(C)/C=C(\C#N)C(=O)Nc1nn(-c2ccccc2)nc1C(=O)c1cn(C)c2ccccc12,0,0,3.3,0
Cn1cc(C(=O)c2nn(-c3ccccc3)nc2NC(=O)c2cn[nH]c2N)c2ccccc21,0,0,2.7,0
Cn1cc(-c2c(C#N)c(=O)[nH]c3nn(-c4ccccc4)nc23)c2ccccc21,0,0,2,0
Cn1cc(C(=O)c2nn(-c3ccccc3)nc2NC(=O)c2cnn3c(-c4ccccc4)ccnc23)c2ccccc21,0,0,3.3,0
Cc1cccc(-c2ccnc3c(C(=O)Nc4nn(-c5ccccc5)nc4C(=O)c4cn(C)c5ccccc45)cnn23)n1,0,0,2.7,0
Cn1cc(C(=O)c2nn(-c3ccccc3)nc2NC(=O)/C(C#N)=C/C=C/c2ccccc2)c2ccccc21,0,0,2.7,0
Cc1[nH]c2ccccc2c1C(=O)c1nn(-c2ccccc2)nc1NC(=O)/C(C#N)=C/C=C/c1ccccc1,0,–,3,0
CC1(C)S[C@@H]2[C@H](NC(=O)[C@H](N)c3ccccc3)C(=O)N2[C@H]1C(=O)O [AMPICILLIN],–,5,1,22
